The results in this text go back to ChEMBL document CHEMBL4118021, “Studies of TAK1-centered polypharmacology with novel covalent TAK1 inhibitors” (Bioorg Med Chem, 2017).

The source made the active and inactive calls. No cut-off for these calls is given here.

In data set [1] the target is Glycogen synthase kinase-3 alpha (Homo sapiens) (UniProt P49840). Description: Binding affinity to GSK3A in human NCI-H358 cells at 1 uM by mass spectrometry based pull down assay. It is filed as cell-based.
For data set [2], the target named is Long-chain-fatty-acid--CoA ligase 1 (Homo sapiens) (UniProt P33121). Description: Binding affinity to ACSL1 in human NCI-H358 cells at 1 uM by mass spectrometry based pull down assay. It is filed as cell-based. The procedure, abridged:
(§1)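 NCI-H23 or NCI-H358 cells were grown and lysed. Lysates were incubated overnight at 4 °C with 1 μM biotinylated covalent probe or DMSO, then pulled down on streptavidin beads. Proteins were run on polyacrylamide gels and stained with Coomassie. Bands were excised, digested and identified by mass spectrometry.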

For data set [3], the target named is Protein disulfide-isomerase A3 (Homo sapiens) (UniProt P30101). Description: Binding affinity to PDIA3 in human NCI-H358 cells at 1 uM by mass spectrometry based pull down assay. It is filed as cell-based.
Data set [4] has as its target Catenin alpha-1 (Homo sapiens) (UniProt P35221). Description: Binding affinity to CTNNA1 in human NCI-H358 cells at 1 uM by mass spectrometry based pull down assay. It is filed as cell-based.
Data set [5] concerns the target Tyrosine-protein kinase Yes (Homo sapiens) (UniProt P07947). Description: Binding affinity to YES1 in human NCI-H358 cells at 1 uM by mass spectrometry based pull down assay. In kind it is cell-based.
The target in data set [6] is Proto-oncogene tyrosine-protein kinase Src (Homo sapiens) (UniProt P12931). Description: Binding affinity to SRC in human NCI-H358 cells at 1 uM by mass spectrometry based pull down assay. In kind it is cell-based.
Data set [7] addresses T1, 80S Ribosome (Homo sapiens) (UniProt P08865+P42677+P62753+P15880+P23396+P61247+P62701+P22090+P46782+P62081+P62241+P46781+P46783+P62280+P25398+P62277+P62263+P62841+P62244+P62249+P08708+P62269+P39019+P60866+P63220+P62266+P62847+P62851+P62854+P62979+P62857+P62273+P62861+P39023+P36578+P46777+Q02878+P18124+P62424+P62917+P32969+P27635+P62906+P62913+P30050+P26373+P40429+P50914+P61313+P18621+Q07020+Q02543+P84098+P46778+P35268+P62829+P62750+P83731+P61254+P61353+P46776+P46779+P47914+P62888+P62899+P62910+P49207+P42766+P18077+Q9Y3U8+P83881+P61927+P61513+P63173+P62891+P62945+P05388+P05386). Description: Binding affinity to RPS11 in human NCI-H23 cells at 1 uM by mass spectrometry based pull down assay. In kind it is cell-based.

The target in data set [8] is T2, Serine/threonine-protein kinase D2 (Homo sapiens) (UniProt Q9BZL6).
T2 sequence (whole entry): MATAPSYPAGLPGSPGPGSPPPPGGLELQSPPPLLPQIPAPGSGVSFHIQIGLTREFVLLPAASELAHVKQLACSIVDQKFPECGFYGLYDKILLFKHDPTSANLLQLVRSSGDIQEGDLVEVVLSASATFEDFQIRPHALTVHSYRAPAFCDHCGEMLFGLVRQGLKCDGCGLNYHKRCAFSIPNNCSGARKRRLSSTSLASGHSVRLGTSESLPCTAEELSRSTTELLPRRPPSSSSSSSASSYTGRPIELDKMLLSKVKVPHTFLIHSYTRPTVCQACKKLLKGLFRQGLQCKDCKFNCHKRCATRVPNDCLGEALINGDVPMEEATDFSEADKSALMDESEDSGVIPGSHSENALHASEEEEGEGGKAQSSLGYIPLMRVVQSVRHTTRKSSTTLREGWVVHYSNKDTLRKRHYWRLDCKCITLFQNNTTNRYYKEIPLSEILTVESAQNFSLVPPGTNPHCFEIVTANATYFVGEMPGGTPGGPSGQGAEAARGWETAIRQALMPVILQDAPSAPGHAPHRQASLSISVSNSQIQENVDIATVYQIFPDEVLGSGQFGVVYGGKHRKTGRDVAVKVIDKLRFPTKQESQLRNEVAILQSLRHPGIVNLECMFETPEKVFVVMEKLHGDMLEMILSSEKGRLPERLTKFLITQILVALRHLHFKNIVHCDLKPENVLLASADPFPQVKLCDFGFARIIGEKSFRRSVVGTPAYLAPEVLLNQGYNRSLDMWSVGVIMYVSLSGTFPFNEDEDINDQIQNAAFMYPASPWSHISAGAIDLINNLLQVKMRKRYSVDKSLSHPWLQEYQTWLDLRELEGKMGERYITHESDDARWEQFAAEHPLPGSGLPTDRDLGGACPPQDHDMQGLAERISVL
Description: Binding affinity to PRKD2 in human NCI-H23 cells at 1 uM by mass spectrometry based pull down assay. It is filed as cell-based.

Data set [9] addresses Thymidylate synthase (Homo sapiens) (UniProt P04818). Description: Binding affinity to TYMS in human NCI-H23 cells at 1 uM by mass spectrometry based pull down assay. It is filed as cell-based.
Data set [10] concerns the target ATP-dependent 6-phosphofructokinase, liver type (Homo sapiens) (UniProt P17858). Description: Binding affinity to PFKL in human NCI-H23 cells at 1 uM by mass spectrometry based pull down assay. It is filed as cell-based.
In data set [11] the target is Actin-related protein 3 (Homo sapiens) (UniProt P61158). Description: Binding affinity to ACTR3 in human NCI-H23 cells at 1 uM by mass spectrometry based pull down assay. In kind it is cell-based. In a few lines:
as §1

Data set [12] concerns the target T1, 80S Ribosome (Homo sapiens). Description: Binding affinity to RPL10 in human NCI-H358 cells at 1 uM by mass spectrometry based pull down assay. It is filed as cell-based.
The target of data set [13] is Actin-related protein 2/3 complex subunit 2 (Homo sapiens) (UniProt O15144). Description: Binding affinity to ARPC2 in human NCI-H23 cells at 1 uM by mass spectrometry based pull down assay. It is filed as cell-based.
In data set [14] the target is Large ribosomal subunit protein bL19m (Homo sapiens) (UniProt P49406). Description: Binding affinity to MRPL19 in human NCI-H23 cells at 1 uM by mass spectrometry based pull down assay. In kind it is cell-based.
For data set [15], the target named is Actin-related protein 2/3 complex subunit 5 (Homo sapiens) (UniProt O15511). Description: Binding affinity to ARPC5 in human NCI-H23 cells at 1 uM by mass spectrometry based pull down assay. It is filed as cell-based.
Data set [16] addresses Coatomer subunit beta (Homo sapiens) (UniProt P53618). Description: Binding affinity to COPB1 in human NCI-H358 cells at 1 uM by mass spectrometry based pull down assay. It is filed as cell-based.
The nature of data set [17]: Increase in secretion of basic-FGF in poly(I:C) activated RA patient-derived synovial fibroblasts at 0.6 to 3 uM preincubated for 3 hrs followed by poly(I:C) stimulation measured after 18 hrs by sandwich immunoassay. The settings on record: human. The procedure, abridged:
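Primary human RA synovial fibroblasts (donor RA2159) seeded at 1000 viable cells/well, grown ~24 h at 37 °C/5% CO2, then starved overnight in basal medium and for a further ~4 h in basal medium with 0.1% BSA. Inhibitor or DMSO given 3 h before stimulation. Supernatants from two adjacent wells pooled as one replicate, biological duplicate. Luminex multiplex panels (48 analytes), diluted 1:3. Mock-supernatant background and spiked-ligand cross-reactivity controls included.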

Coatomer subunit beta (Homo sapiens), sequence (P53618 whole entry): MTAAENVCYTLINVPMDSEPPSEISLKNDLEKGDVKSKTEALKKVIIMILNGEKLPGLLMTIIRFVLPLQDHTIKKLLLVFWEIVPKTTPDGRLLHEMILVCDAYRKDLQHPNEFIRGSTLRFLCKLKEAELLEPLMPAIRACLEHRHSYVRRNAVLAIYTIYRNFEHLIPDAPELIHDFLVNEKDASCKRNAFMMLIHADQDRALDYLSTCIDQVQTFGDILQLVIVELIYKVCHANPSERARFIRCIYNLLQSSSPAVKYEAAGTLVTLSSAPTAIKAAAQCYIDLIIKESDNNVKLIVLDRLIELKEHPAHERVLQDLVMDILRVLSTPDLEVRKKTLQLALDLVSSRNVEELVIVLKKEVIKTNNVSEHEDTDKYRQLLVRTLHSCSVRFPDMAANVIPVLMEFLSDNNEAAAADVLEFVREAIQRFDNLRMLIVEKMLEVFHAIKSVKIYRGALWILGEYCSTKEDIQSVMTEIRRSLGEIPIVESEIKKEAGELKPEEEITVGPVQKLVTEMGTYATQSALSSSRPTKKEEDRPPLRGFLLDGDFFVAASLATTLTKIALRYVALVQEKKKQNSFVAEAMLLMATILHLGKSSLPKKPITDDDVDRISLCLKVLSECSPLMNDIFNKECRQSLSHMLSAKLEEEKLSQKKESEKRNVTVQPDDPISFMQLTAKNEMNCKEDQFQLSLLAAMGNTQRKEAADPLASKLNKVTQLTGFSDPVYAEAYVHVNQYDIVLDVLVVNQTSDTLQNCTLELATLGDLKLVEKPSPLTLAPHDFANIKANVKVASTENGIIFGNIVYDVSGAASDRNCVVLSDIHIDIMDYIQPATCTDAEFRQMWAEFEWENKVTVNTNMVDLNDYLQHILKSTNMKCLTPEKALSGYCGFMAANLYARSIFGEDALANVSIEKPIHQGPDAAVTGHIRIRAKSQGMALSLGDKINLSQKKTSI
Thymidylate synthase (Homo sapiens), sequence (P04818 2-313 limits assumed): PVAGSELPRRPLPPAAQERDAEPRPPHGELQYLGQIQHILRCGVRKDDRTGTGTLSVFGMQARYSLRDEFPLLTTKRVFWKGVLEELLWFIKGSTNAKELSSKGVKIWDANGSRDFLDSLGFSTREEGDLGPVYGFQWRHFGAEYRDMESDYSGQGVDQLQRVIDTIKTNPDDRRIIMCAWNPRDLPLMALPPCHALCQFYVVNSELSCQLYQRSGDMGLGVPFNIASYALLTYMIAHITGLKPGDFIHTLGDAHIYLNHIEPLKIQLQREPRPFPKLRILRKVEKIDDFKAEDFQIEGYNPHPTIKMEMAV
Glycogen synthase kinase-3 alpha (Homo sapiens), sequence (P49840 2-483 limits assumed): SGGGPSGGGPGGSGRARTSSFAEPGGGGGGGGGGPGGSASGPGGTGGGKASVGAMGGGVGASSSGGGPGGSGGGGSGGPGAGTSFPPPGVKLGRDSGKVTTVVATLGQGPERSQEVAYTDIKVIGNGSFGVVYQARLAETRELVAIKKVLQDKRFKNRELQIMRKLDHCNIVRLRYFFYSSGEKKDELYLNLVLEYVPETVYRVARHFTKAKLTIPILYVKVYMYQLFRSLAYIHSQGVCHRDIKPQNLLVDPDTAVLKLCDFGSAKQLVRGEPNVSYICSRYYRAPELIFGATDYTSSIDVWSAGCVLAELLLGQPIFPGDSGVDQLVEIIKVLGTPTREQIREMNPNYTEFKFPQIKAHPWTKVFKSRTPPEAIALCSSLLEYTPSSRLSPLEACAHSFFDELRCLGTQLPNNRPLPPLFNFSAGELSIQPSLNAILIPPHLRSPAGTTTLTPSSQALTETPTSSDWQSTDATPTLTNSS
Tyrosine-protein kinase Yes (Homo sapiens), sequence (P07947 2-543 limits assumed): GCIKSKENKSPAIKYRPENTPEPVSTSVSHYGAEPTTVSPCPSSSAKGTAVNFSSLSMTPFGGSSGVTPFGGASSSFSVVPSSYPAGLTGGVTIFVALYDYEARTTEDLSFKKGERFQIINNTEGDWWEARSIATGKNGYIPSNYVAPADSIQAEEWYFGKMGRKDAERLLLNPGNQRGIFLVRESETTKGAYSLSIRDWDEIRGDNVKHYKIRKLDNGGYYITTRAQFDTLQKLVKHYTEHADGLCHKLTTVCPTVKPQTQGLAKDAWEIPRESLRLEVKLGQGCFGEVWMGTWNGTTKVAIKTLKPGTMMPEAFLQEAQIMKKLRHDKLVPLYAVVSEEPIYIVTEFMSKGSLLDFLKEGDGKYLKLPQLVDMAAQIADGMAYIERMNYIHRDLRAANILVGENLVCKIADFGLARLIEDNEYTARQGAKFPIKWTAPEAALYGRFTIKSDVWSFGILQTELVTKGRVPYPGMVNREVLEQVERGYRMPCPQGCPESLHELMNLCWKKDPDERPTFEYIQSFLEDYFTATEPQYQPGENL
ATP-dependent 6-phosphofructokinase, liver type (Homo sapiens), sequence (P17858 whole entry): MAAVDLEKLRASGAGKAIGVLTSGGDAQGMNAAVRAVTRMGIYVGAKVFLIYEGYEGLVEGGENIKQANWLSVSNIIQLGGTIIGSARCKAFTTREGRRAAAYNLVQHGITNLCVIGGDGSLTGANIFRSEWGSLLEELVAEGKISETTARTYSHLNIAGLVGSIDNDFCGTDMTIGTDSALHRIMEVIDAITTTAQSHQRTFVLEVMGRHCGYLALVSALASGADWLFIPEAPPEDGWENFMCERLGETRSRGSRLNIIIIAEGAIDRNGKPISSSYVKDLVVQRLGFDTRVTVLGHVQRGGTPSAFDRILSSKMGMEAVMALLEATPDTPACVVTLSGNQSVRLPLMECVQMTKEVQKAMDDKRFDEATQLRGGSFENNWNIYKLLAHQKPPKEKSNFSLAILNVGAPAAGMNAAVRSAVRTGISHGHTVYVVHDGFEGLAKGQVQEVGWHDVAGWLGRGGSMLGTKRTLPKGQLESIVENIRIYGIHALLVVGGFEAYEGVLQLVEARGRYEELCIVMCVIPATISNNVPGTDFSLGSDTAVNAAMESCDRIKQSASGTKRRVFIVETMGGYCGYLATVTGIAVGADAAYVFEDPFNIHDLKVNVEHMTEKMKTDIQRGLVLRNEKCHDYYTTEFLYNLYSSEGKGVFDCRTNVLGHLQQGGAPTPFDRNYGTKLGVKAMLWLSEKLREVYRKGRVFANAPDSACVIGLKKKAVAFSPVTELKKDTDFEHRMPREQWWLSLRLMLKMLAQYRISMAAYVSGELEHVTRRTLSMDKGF
Protein disulfide-isomerase A3 (Homo sapiens), sequence (P30101 whole entry): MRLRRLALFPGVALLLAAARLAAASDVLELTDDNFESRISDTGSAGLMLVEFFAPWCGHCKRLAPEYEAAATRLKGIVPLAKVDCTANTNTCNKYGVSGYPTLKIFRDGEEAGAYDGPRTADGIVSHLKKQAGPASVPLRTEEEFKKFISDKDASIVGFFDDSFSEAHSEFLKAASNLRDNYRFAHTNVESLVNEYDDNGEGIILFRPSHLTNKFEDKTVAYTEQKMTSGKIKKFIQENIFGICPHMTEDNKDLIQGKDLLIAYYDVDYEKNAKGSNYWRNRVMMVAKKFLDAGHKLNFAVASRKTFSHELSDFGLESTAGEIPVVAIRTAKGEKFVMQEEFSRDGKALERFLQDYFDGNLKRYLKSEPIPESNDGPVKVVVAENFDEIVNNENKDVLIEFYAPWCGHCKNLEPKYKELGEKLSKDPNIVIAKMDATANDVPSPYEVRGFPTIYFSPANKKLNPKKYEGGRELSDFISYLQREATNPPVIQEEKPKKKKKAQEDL
Long-chain-fatty-acid--CoA ligase 1 (Homo sapiens), sequence (P33121 whole entry): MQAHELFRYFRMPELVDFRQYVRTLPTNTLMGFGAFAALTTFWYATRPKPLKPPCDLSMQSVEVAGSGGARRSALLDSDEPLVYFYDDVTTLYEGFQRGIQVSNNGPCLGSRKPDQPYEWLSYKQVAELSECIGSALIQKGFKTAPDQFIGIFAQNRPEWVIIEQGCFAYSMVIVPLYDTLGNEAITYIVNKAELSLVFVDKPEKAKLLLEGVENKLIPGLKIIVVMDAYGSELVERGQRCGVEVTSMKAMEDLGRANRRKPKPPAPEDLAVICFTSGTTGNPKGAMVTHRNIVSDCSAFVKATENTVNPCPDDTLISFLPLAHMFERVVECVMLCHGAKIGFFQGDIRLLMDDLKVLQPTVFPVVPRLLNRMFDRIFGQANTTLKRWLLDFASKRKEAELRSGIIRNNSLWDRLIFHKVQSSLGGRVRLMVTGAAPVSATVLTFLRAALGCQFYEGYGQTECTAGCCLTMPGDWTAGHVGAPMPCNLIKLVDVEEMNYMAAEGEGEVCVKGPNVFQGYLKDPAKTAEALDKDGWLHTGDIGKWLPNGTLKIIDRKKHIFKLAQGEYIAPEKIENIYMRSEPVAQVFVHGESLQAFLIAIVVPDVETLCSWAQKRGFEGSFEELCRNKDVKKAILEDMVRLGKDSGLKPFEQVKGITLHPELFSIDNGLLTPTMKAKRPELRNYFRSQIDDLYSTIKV
Proto-oncogene tyrosine-protein kinase Src (Homo sapiens), sequence (P12931 2-536 limits assumed): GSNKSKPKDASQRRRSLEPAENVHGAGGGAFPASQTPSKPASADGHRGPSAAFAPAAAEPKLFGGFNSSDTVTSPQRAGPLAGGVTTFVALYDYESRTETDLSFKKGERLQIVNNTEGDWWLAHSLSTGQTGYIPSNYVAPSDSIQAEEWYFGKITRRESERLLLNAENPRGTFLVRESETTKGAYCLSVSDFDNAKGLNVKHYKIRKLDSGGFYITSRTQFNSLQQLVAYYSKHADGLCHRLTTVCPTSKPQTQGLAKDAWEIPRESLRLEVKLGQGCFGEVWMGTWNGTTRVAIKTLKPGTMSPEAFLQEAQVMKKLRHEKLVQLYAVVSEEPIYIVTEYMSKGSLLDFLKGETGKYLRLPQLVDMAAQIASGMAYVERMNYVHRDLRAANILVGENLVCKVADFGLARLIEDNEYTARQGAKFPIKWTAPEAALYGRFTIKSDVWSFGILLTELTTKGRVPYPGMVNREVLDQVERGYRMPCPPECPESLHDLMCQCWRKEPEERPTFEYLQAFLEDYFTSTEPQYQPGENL

As to `C=CC(=O)Nc1ccccc1Nc1nc(Nc2ccc(N3CCN(CCOCCOCCOCCNC(=O)CCCC[C@@H]4SC[C@@H]5NC(=O)N[C@@H]54)CC3)cc2)ncc1Cl`, the outcome in [1], in [2], in data set [3], in data set [4], in data set [5] and in data set [6] was Active. Further, the result in [7], in data set [8], in data set [9], in data set [10], in data set [11] and in [12] was Active. In addition, the result in data set [13], in data set [14], in data set [15] and in data set [16] was Active.
Take `COc1cc(O)c2c(c1)/C=C/C[C@H](O)[C@H](O)C(=O)/C=C\C[C@H](C)OC2=O`: in [17], the Activity result is given as “Non-Toxic”.
